# Screening data (PubChem BioAssay)
# Sampled rows, rich in hits. Any-hit rate of the full collection: about 2.7%.
# SIAE primary: inhibitors of human sialic acid acetylesterase SIAE. Q9HAT2. SIAE FP-Rh probe binding, fluorescence polarization. inhibition, % at 9.66 µM. 370,000 compounds, 0.69% hits;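 active means inhibition above a cutoff: mean of compounds within the control limits plus 3 SD of those, cut at about 17% in these data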;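 further: 0% = plate median of compound wells and 100% = probe without SIAE protein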
# ABHD4 inh: ABHD4 (mouse) inhibition, primary FP screen. inhibition, % at 8.92 µM. 370,000 compounds, 0.54% hits. Q8VD66. purified mABHD4, FP-Rh probe fluorescence polarization;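 active means inhibition exceeding the mean over every tested compound plus 3 SD, cut at about 30% in these data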;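 further: 0% = plate median of compound wells and 100% = S159A mutant with DMSO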
# Target sequence (Q8VD66 whole entry, looked up): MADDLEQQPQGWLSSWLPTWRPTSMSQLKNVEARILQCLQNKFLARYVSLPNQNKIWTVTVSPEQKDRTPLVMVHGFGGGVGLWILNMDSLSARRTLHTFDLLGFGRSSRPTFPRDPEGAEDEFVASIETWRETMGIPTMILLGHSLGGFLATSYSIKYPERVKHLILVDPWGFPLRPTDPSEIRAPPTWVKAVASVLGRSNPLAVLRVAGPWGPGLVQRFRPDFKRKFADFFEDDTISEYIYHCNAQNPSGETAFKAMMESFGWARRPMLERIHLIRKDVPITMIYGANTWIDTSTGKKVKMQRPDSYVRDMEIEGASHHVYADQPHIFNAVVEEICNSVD
#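 Material: mouse ABHD4 enzyme, wild type; Benchmarks: S159A mutant high control, sample median low control; Buffer or medium: HEPES pH 7.0, NaCl, Pluronic buffer; Signal: fluorescence polarization; Read-out: percent inhibition of probe binding, normalized to plate controls; Timing: pre-incubation 45 min, probe exposure 60 min, at 25 °C; Dosing: 8.92 µM, single dose.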
# HTRA1 inh: inhibitors of human serine peptidase HTRA1. Q92743. recombinant HTRA1, FP-rhodamine activity-based probe, fluorescence polarization. inhibition, % at 5.96 µM. 340,000 compounds, 0.5% hits; in the data active means inhibition above about 36%;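 further: 0% = enzyme with DMSO and 100% = wells lacking enzyme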
# PRMT1 FP inh: blocks human protein arginine methyltransferase 1; recombinant PRMT1, activity-based probe fluorescence polarization; inhibition, % at 2.79 µM; 370,000 compounds, 1.3% hits; AID 652257;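 active means inhibition above about 21% made by adding two undisclosed values, limit read from the data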
# TCR-CD3 inh: blocks the human TCR-CD3 interaction; TAMRA-labeled TCR probe fluorescence, biochemical; inhibition, % at 9.4 µM; 360,000 compounds, 0.37% hits; AID 651800; in the data active means inhibition above about 19%;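 further: recombinant mutant TCR 2C K166C tagged with TAMRA read by polarization; 0% = receptor in buffer alone and 100% = receptor with positive control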
# SIAE confirm: confirmation of human SIAE inhibitors | 2,300 compounds, 13% hits | AID 1117263 | inhibition, % at 9.66 µM | SIAE FP-Rh activity-based probe, fluorescence polarization | shares compounds with SIAE primary;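 active means mean inhibition of the replicates above the hit cutoff set in the primary screen, cut at about 17% in these data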;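 further: 0% = SIAE with DMSO and probe and 100% = probe without SIAE; inhibitors lower polarization as more probe stays unbound to SIAE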
# The depositor's hits bear a star; · = not tested or not shown.
SMILES,SIAE primary,ABHD4 inh,HTRA1 inh,PRMT1 FP inh,TCR-CD3 inh,SIAE confirm
CN(CCCCCCCCC(=O)/C=N/O)Cc1ccccc1,22*,4,5,-1,0,9
Cc1ccccc1Cn1c(=N)n(CC(=O)c2ccco2)c2ccccc21,22*,6,-5,-2,3,3
NC(CO)c1csc(Nc2ccc(C(F)(F)F)cn2)n1 (stereo not given),-2,-2,·,-2,0,·
CN(C)S(=O)(=O)c1ccc(-c2csc(N/N=C/c3ccc(O)cc3)n2)cc1,20*,-3,26,7,-5,24*
CC(Cn1cncn1)C(=O)N1CCN(S(=O)(=O)c2ccc(Cl)cc2)CC1 (stereo not given),4,6,-8,-4,0,·
CCCn1cnc2cc(NCc3cccc(OC)c3O)ccc21,25*,9,12,-2,4,5
O=C(NCc1ccccc1)[C@@H]1CCCN1C(=O)[C@H]1CCCN1C(=O)N1CCCCC1,2,-1,·,0,-2,·
COC1=C[C@H](C(=O)NCc2ccccn2)[C@H](C)[C@@H](c2ccccc2)CC1=O,-7,3,·,-1,·,·
CN1[C@@H](Cc2ccccc2)COc2cc(N3CCSCC3)ccc2S1(=O)=O,-2,-3,·,-2,4,·
CC(C)c1ccc(N2CCN(C(=O)c3ccccc3NC(=O)/C=C\C(=O)O)CC2)cc1,4,6,2,17,-4,·
CCOC(=O)c1[nH]c2ccc(Br)cc2c1NC(=O)CCN1CCN(C(=O)OCC)CC1,18*,-7,-6,-1,5,0
CCC(NC(=O)Cn1c(-c2ccccc2)cc(C(C)=O)c1C)c1ccccc1 (stereo not given),-1,-12,·,0,·,·
C[C@H]1[C@@H](NC(=O)C#Cc2ccccc2)CC[C@@]23CCCN2C(=O)CCC[C@@H]13,4,2,·,1,·,·
COc1ccc(/C=N/NC(=O)c2cccnc2)cc1CN1CCCc2ccccc21,22*,17,6,3,-4,19*
Cc1ccc(CNC(=O)C2CCN(S(=O)(=O)c3c(C)noc3/C=C/c3ccco3)CC2)cc1,-3,-5,-41,3,-9,·
O=C1OC(Nc2ncccn2)c2ccccc21 (stereo not given),-1,-3,2,-3,6,·
O=C1CCCN1c1ccc(S(=O)(=O)N2CCC(c3ccccc3)CC2)cc1,22*,-4,-1,4,-4,-2
CC(C)(C)NC(=O)CN(C(=O)CCC(=O)Nc1nccs1)c1cccc(C(F)(F)F)c1,3,0,3,2,7,·
CCCn1c(=O)[nH]c(=O)c2c1nc(-c1ccc(C#N)cc1)n2CCOC,17*,5,3,1,-5,-1
C/C(=N\Nc1nc2ccccc2[nH]1)c1ccc2c(c1)OCCO2,20*,22,14,-2,4,13
CC(C)c1ccc(-c2nc(N3CCCCC3)[nH]c(=O)c2C#N)cc1,3,10,-4,1,8,·
COCCn1c(SCC(=O)Nc2ccccc2OC)nc2ccccc2c1=O,4,-3,-6,0,-2,·
CCN1C(=O)[C@H]2[C@@H](c3ccc(C(F)(F)F)cc3)N[C@]3(CCCN(Cc4ccc(C)cc4)C3=O)[C@H]2C1=O,0,4,2,3,1,·
C[C@H]1CN([C@@H](C)CO)C(=O)c2cc(C3=CCCC3)cnc2O[C@@H]1CN(C)C(=O)c1ccncc1,3,7,-1,2,7,·
CCOC(=O)C(C)N1CC(=O)N(c2ccccc2)C1=O (stereo not given),18*,-2,0,-1,5,2
SMILES,SIAE primary,ABHD4 inh,HTRA1 inh,PRMT1 FP inh,TCR-CD3 inh,SIAE confirm
COc1ccc(N2CCN(C(=O)CSc3nnnn3C3CC3)CC2)cc1,19*,-1,11,1,-1,-2
COc1ccc(C(=O)Cn2c(NCCO)nc3ccccc32)cc1OC,1,9,5,-5,-9,·
O=C(N/N=C/c1ccc(-c2ccccc2Cl)o1)c1ccccc1,6,-7,-19,1,2,·
O=C(NCC(c1ccccc1)c1ccccc1)[C@H](Cc1ccccc1)NC1(C(=O)NC2CCCCC2)CCCC1,3,0,·,-3,·,·
O=C(O)C1C2C=CC(C2)C1C(=O)NCCc1cccc(Cl)c1 (stereo not given),22*,-2,2,3,-8,-9
C#CCOCCOCCOCCNc1nc(N2CCOCC2)nc(N2CCN(C(=O)[C@H](CCC(=O)O)n3cc(C(N)CC(C)C)nn3)CC2)n1 (stereo not given in full),-6,-14,·,10,·,·
Cc1ccc(N=C2NC(=O)S/C2=C\c2ccco2)cc1,-4,-11,-7,3,2,·
COc1ccc(C2=Nn3c(nnc3-c3ccccc3OC)SC2)cc1OCC1CC1,29*,4,-3,18,16,27*
COC(=O)CSc1nc2ccc(N)cc2s1,18*,8,6,1,-4,6
CN(c1ccc([N+](=O)[O-])cc1)c1cc2c(c3c1ccn3C)C1CCC2C1 (stereo not given),5,3,·,-4,2,·
COc1ccc(OC)c(NC(=O)Cn2cc(C=O)c3ccccc32)c1,1,-6,-3,2,2,·
O=C(CSc1nc2ccccc2o1)N1N=C(c2cccs2)CC1c1ccc(F)cc1 (stereo not given),20*,-6,-2,-4,3,-5
CC(C)Cn1c(SCC(=O)c2ccc(Cl)s2)nnc1-c1ccco1,25*,3,-22,-2,-1,3
COc1cc(OC)cc(C(=O)Oc2ccc(/C=N/Nc3nc4ccccc4s3)cc2OC)c1,19*,7,-12,3,0,17*
FC(F)Oc1ccc(NC(=S)NNc2ccnc3cc(Cl)ccc23)cc1,35*,24,15,3,-6,0
COC(=O)c1ccc(CSc2nc3c(c(=O)[nH]2)CCC3)cc1,-5,4,·,7,-6,·
Clc1ccccc1N1CCN(C2=Nc3ccccc3Sc3ccccc32)CC1,7,-1,·,10,·,·
OC1C2CN3CCN(C2)CC1(Cc1ccccc1)C3 (stereo not given),21*,4,2,-2,12,-2
CCCN(CC1CC1)C(=O)CN1C(=O)C2CCCCN2C(=O)c2ccccc21 (stereo not given),4,2,·,-7,·,·
O=[N+]([O-])c1ccc(N2CCN(Cc3ccc4c(c3)OCO4)CC2)nc1,24*,-5,3,1,-9,0
COCc1cn(-c2ccc3c(c2)[C@]2(CC(=O)N(C)C2c2ccccc2)C(=O)N3CC(C)C)nn1 (stereo not given in full),3,2,·,-1,·,·
CC(=O)c1ccc2c(c1)C1C=CCC1C(c1ccncc1)N2 (stereo not given),8,21,15,9,0,·
CC(=O)N1CCN(c2ccc(NCc3ccccc3)cc2)CC1,28*,29,34,7,5,0
Fc1ccc(-c2csc(NC(=S)Nc3ccccc3)n2)cc1,17*,-1,-14,-7,1,0
CCCn1cc(C(=O)Nc2ccc(Oc3cccnc3)cc2)c2ccccc21,-25,-23,·,4,-10,·
